SMILES strings stand for the structures. ≈ marks a conversion by molar mass, not a printed value. Calls of active or inactive are those of the source. The rule behind the calls is not given here. Some results are limits rather than exact numbers.

14 molecules from ChEMBL document CHEMBL1268916, “Second generation 2-pyridyl biphenyl amide inhibitors of the hedgehog pathway” (Bioorg Med Chem Lett, 2010) can be followed below.

Series [1] in a line: Inhibition of Hedgehog signaling in human HEPM cells assessed as reduction in receptor-mediated Gli1 mRNA expression by reporter gene assay. It counts as cell-based. (In general: A reporter such as luciferase makes a cellular process visible.)
Series [2] is described as follows: Inhibition of Hedgehog signaling in mouse S12 cells assessed as reduction in receptor-mediated Gli1 mRNA expression by reporter gene assay. The series is classed as cell-based.
Series [3] is described as follows: Plasma concentration in Calu-6 cells xenografted nude mouse PK/PD model at 75 mg/kg, po bid for 5 days measured 4 hrs post last dose relative to untreated control. The series is classed as ADME, organism-based. On the set-up: dose 75 mg/kg, route oral. The gist of the method: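 Calu-6 tumor-bearing mice were dosed orally 75 mg/kg BID for five doses. Plasma was sampled 4 h after the last dose, at the same time as tumor harvest. Compound was given as free base or HCl salt, suspended in a methylcellulose/Tween or Labrafil-based vehicle.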

Series [4] can be described thus: Clearance in rat at 5 mg/kg, po or 1 mg/kg, iv. It counts as ADME, organism-based. The following applies: in vivo. The gist of the method: (§1)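 Male rats received the TFA salt as a solution. The IV dose was 1 mg/kg in 80% PEG or in 5% DMSO/5% cremophor. The oral dose was 5 mg/kg in 60–80% PEG.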
Series [5] can be described thus: Thermodynamic solubility at pH 1.0. The settings on record: buffer. It counts as physicochemical.
The nature of series [6]: Thermodynamic solubility at pH 6.5. It counts as physicochemical. The settings on record: buffer.
The next series has as its target Cytochrome P450 2C9 (Homo sapiens, UniProt P11712). Description: Inhibition of CYP2C9. The series is classed as ADME.
For another series, the target named is Cytochrome P450 3A4 (Homo sapiens, UniProt P08684). Kind of series: Inhibition of CYP3A4. It counts as ADME.
Series [7] concerns Mus musculus. Kind of series: Inhibition of Hedgehog signaling in Calu-6 cells xenografted nude mouse PK/PD model assessed as reduction in Gli1 mRNA expression at 75 mg/kg, po bid for 5 days measured 4 hrs post last dose relative to untreated control. The series is classed as functional. The settings on record: Calu-6, po, in the assay text read “for 5 doses” for “for 5 days”. In a few lines: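 Nude mice bearing established Calu-6 tumors got 75 mg/kg by oral gavage BID for five doses. Tumors were harvested 4 h after the last dose. Stromal (murine) Gli1 mRNA was measured and expressed relative to vehicle-treated tumors. Compound was given as free base or HCl salt, suspended in a methylcellulose/Tween or Labrafil-based formulation.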

Series [8] in a line: Volume of distribution at steady state in rat at 5 mg/kg, po or 1 mg/kg, iv. It counts as ADME, organism-based. The following applies: in vivo, read-out: Vdss. The gist of the method: as §1
Series [9] concerns Mus musculus. Description: Volume of distribution in Calu-6 cells xenografted nude mouse PK/PD model at 75 mg/kg, po bid for 5 days measured 4 hrs post last dose relative to untreated control. It counts as ADME, organism-based. The settings on record: in vivo. On the set-up: dose 75 mg/kg, route oral.
The subject of series [10] is Mus musculus. Kind of series: Inhibition of Hedgehog signaling in Calu-6 cells xenografted nude mouse PK/PD model assessed as reduction in Gli1 mRNA expression at 75 mg/kg, po bid for 5 doses measured 4 hrs post last dose relative to untreated control. The following applies: Calu-6, po.
Series [11] relates to Mus musculus. Description: Antitumor activity in mouse medulloblastoma allograft model harboring tumors with activating mutations in Hh pathway (Ptch+/-) assessed as complete regression of tumor volume at 5 mg/kg, po bid. On the set-up: dose 5 mg/kg. It counts as functional, organism-based. In a few lines: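 Spontaneous medulloblastomas from Ptch+/- mice passaged subcutaneously in nude mice. Once tumors were established, mice were dosed twice daily for 20 days at 5 mg/kg BID. Tumor volume was followed over time.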

Series [12] is described as follows: Plasma concentration in Calu-6 cells xenografted nude mouse PK/PD model at 25 mg/kg, po bid for 5 days measured 6 hrs post last dose relative to untreated control. It counts as ADME, organism-based. On the set-up: dose 25 mg/kg, route oral.
Series [13] has as its system Mus musculus. Kind of series: Inhibition of Hedgehog signaling in Calu-6 cells xenografted nude mouse PK/PD model assessed as reduction in Gli1 mRNA expression at 25 mg/kg, po bid for 5 days measured 4 hrs post last dose relative to untreated control. The series is classed as functional.

Sequence of Cytochrome P450 2C9 (P11712 whole entry): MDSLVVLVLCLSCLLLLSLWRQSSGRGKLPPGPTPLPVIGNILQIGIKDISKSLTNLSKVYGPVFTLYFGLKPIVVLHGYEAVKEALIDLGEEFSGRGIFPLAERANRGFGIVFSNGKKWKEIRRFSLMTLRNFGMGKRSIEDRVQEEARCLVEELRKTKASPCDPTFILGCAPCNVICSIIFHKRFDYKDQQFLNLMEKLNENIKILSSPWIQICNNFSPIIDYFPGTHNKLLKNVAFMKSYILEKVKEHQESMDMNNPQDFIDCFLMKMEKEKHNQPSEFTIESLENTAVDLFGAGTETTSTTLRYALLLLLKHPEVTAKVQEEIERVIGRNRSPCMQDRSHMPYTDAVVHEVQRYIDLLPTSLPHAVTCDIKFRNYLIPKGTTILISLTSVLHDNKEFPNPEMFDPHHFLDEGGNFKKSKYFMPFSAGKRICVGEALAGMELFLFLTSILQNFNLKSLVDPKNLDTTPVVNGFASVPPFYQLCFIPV
Sequence of Cytochrome P450 3A4 (P08684 whole entry): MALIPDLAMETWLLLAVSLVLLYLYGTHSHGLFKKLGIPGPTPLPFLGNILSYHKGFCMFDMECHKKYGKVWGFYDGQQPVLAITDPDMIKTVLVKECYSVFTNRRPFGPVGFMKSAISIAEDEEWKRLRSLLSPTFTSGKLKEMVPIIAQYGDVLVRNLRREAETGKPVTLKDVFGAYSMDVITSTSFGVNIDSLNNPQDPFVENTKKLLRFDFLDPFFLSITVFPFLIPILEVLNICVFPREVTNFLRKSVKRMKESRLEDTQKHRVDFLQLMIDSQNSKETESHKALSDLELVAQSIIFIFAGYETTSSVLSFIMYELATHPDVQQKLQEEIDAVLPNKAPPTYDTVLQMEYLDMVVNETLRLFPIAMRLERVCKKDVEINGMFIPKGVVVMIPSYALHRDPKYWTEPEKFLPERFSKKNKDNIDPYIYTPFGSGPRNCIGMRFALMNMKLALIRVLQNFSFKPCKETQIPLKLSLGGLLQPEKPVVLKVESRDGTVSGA

As usually defined, the IC50 is the concentration that gives 50% inhibition. What is called solubility (thermodynamic) is solubility found after equilibrating the solid with the medium. The inhibition in vivo is the share of the control response that was lost under treatment. For the molecule `CS(=O)(=O)Cc1ccc(C(=O)Nc2ccc(Cl)c(-c3ccccn3)c2)c(Cl)c1`, the IC50 was 1 nM in series [1], 3 nM in series [2], 16000 nM at Cytochrome P450 2C9 and more than 20000 nM at Cytochrome P450 3A4. Besides, the concentration at 4 h in [3] came out at 0.3 µM. The molecule further yielded a clearance in [4] of 5.5 mL/min/kg. Also, the thermodynamic solubility in series [5] turned out to be 110 µg/mL (≈ 253 µM); in [6], 3 µg/mL (≈ 6.89 µM). In the series on Mus musculus [7], the inhibition in vivo at 75 mg/kg came to 0%.
On to `O=C(Nc1ccc(Cl)c(-c2ccccn2)c1)c1ccc(C(=O)N2CCS(=O)(=O)CC2)cc1Cl`, for which the IC50 is 5 nM in [1], 33 nM in series [2], 9000 nM against Cytochrome P450 2C9 and more than 20000 nM on Cytochrome P450 3A4. The molecule also had a clearance in [4] of 35 mL/min/kg. In addition, the solubility (thermodynamic) in [5] came out at 4300 µg/mL (≈ 8530 µM); in series [6] it was 60 µg/mL (≈ 119 µM).
With `Cc1nc(NCC(C)C)ccc1C(=O)Nc1ccc(Cl)c(-c2ccccn2)c1`, the IC50 in [1] turned out to be 14 nM; in series [2] it was 53 nM; on Cytochrome P450 2C9, 500 nM; at Cytochrome P450 3A4 it was 19000 nM.
`Cc1nc(C(F)(F)F)ccc1C(=O)Nc1ccc(Cl)c(-c2ccccn2)c1`: the IC50 in series [1] is 15 nM; in [2], 42 nM; on Cytochrome P450 2C9, more than 20000 nM; against Cytochrome P450 3A4, more than 20000 nM. The molecule further registered a concentration at 4 h in [3] of 15 µM. In addition, the clearance in series [4] amounted to 4.5 mL/min/kg. Besides, the thermodynamic solubility came out at 1000 µg/mL (≈ 2550 µM) in series [5] and 2 µg/mL (≈ 5.1 µM) in series [6]. Moreover, the inhibition in vivo at 75 mg/kg with Mus musculus [7] worked out at 40%. In addition, the Vd in [8] is 0.95 L/kg.
As for `Cc1ncn(-c2ccc(C(=O)Nc3ccc(Cl)c(-c4ccccn4)c3)c(C)n2)n1`, the IC50 in series [1] is 8 nM; in series [2] it was 67 nM; on Cytochrome P450 2C9, more than 20000 nM; against Cytochrome P450 3A4 it was more than 20000 nM. For the same molecule, the concentration at 4 h in series [3] is 150 µM. Moreover, the clearance in [4] stood at 0.7 mL/min/kg. The solubility (thermodynamic) in series [5] was 900 µg/mL (≈ 2220 µM); in series [6], 6 µg/mL (≈ 14.8 µM). Also, the Vd in the series with Mus musculus [9] was determined as 0.15 L/kg; in series [8] it was 0.24 L/kg. Also, the inhibition in vivo at 75 mg/kg in the series on Mus musculus [10] was 50%.
With `O=C(NCc1ccccn1)c1ccc(C(=O)Nc2ccc(Cl)c(-c3ccccn3)c2)c(Cl)c1`, the IC50 in [1] is 0.4 nM; in [2], 4 nM; against Cytochrome P450 2C9 it was 4500 nM; against Cytochrome P450 3A4, more than 20000 nM. In addition, the inhibition entry with Mus musculus [11] was “Active”. In series [4], this molecule gave a clearance of 6.7 mL/min/kg. Also, the solubility (thermodynamic) in [5] was determined as 4300 µg/mL (≈ 9010 µM); in series [6] it was 3 µg/mL (≈ 6.28 µM). The concentration at 6 h in series [12] stood at 1.7 µM. The inhibition in vivo at 25 mg/kg with Mus musculus [13] stood at 90%.
On to `CS(=O)(=O)Nc1ccc(C(=O)Nc2ccc(Cl)c(-c3ccccn3)c2)c(Cl)c1`, for which the IC50 was 2 nM in series [1], 17 nM in [2], 8000 nM on Cytochrome P450 2C9 and more than 20000 nM at Cytochrome P450 3A4. In addition, the concentration at 4 h in series [3] turned out to be 2.2 µM. The molecule further registered a clearance in series [4] of 2.4 mL/min/kg. The solubility (thermodynamic) in series [5] stood at 910 µg/mL (≈ 2090 µM); in series [6] it was 1 µg/mL (≈ 2.29 µM). In the series on Mus musculus [10], the inhibition in vivo at 75 mg/kg came out at 25%.
Regarding `CCN1CCN(c2ccc(C(=O)Nc3ccc(Cl)c(-c4ccccn4)c3)c(C)n2)CC1`, the IC50 in series [1] was 5 nM; in [2], 160 nM; on Cytochrome P450 2C9, more than 20000 nM; on Cytochrome P450 3A4, more than 20000 nM.
On to `CS(=O)(=O)c1ccc(C(=O)Nc2ccc(Cl)c(-c3ccccn3)c2)c(Cl)c1` [VISMODEGIB], for which the IC50 in [1] was 3 nM; in [2], 13 nM; against Cytochrome P450 2C9, more than 20000 nM; at Cytochrome P450 3A4, more than 20000 nM. Moreover, the clearance in [4] amounted to 3.7 mL/min/kg. Moreover, the solubility (thermodynamic) in series [5] came to 3500 µg/mL (≈ 8310 µM); in series [6], 10 µg/mL (≈ 23.7 µM). For the same molecule, the inhibition in vivo at 75 mg/kg in the series with Mus musculus [7] was determined as 90%.
With `Cc1nc(NCCO)ccc1C(=O)Nc1ccc(Cl)c(-c2ccccn2)c1`, the IC50 in series [1] is 23 nM; in [2] it was 62 nM; at Cytochrome P450 2C9, more than 20000 nM; at Cytochrome P450 3A4, more than 20000 nM.
For the molecule `CC(=O)N1CCN(c2ccc(C(=O)Nc3ccc(Cl)c(-c4ccccn4)c3)c(C)n2)CC1`, the IC50 in series [1] is 5 nM; in series [2], 22 nM; against Cytochrome P450 2C9, 16000 nM; on Cytochrome P450 3A4, more than 20000 nM. The concentration at 4 h in [3] was found to be 22 µM. The molecule further registered a clearance in series [4] of 2 mL/min/kg. The results for the solubility (thermodynamic) in [5] and in series [6] were 3200 µg/mL (≈ 7110 µM) and 6 µg/mL (≈ 13.3 µM), respectively. Moreover, in the series with Mus musculus [7], the inhibition in vivo at 75 mg/kg came to 80%. For the same molecule, the Vd in series [8] stood at 0.38 L/kg.
On to `O=C(Nc1ccc(Cl)c(-c2ccccn2)c1)c1ccc(-n2cncn2)nc1`, for which the IC50 amounted to 8 nM in series [1], 47 nM in [2], 200 nM against Cytochrome P450 2C9 and 200 nM on Cytochrome P450 3A4. The clearance in [4] came to 4 mL/min/kg. Also, the solubility (thermodynamic) was determined as 4000 µg/mL (≈ 10600 µM) in series [5] and 8 µg/mL (≈ 21.2 µM) in [6]. In series [8], the Vd is 1.4 L/kg.
As to `O=C(NCc1ccccc1)c1ccc(C(=O)Nc2ccc(Cl)c(-c3ccccn3)c2)c(Cl)c1`, the IC50 in [1] was 1 nM; in series [2], 7 nM; at Cytochrome P450 2C9, 1200 nM; at Cytochrome P450 3A4 it was more than 20000 nM.
The matching figures for `NS(=O)(=O)c1ccc(C(=O)Nc2ccc(Cl)c(-c3ccccn3)c2)c(Cl)c1`: 5 nM, 35 nM, more than 20000 nM and more than 20000 nM.
